Data from paper PMC11455621 (Structure (London, England : 1993), 2024).
Substitutions are numbered along the chain they refer to.

What was measured:
HsFN3K WT = molecular target: T1, HsFN3K WT (Homo sapiens, UniProt Q9H479); experiment: Direct substrate phosphorylation assay; type: biochemical; details: glycated lysozyme 2mg/mL, 1 hour at 25°C (Figure S6D)
T1 sequence (Q9H479 1-309): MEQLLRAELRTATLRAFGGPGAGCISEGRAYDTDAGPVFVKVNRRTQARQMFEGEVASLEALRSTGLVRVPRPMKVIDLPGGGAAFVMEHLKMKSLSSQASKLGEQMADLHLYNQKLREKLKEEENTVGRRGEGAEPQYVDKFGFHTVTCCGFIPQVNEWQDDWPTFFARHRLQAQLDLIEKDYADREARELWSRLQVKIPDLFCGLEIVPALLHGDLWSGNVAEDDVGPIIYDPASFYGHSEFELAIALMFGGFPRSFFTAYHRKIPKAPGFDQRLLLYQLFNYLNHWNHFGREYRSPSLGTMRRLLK
Method in brief: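 Lysozyme glycated with ribose or glucose (1:1 molar, 3 or 28 days, 50°C). Reaction: 10 or 20 μM FN3K, 2 mg/mL glycated lysozyme, 5 mM HEPES pH 7, 5 mM MgCl2, 100 μM ATP, 1 h at 25°C. Quenched in Laemmli dye, run on SDS-PAGE, fixed in methanol/acetic acid. Stained with Pro-Q Diamond, destained in acetonitrile/sodium acetate pH 4, imaged at 602 nm […]. Coomassie restain for loading.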

HsFN3K [1] = molecular target: T2, HsFN3K (Homo sapiens, UniProt Q9H479); experiment: Differential scanning fluorimetry; type: binding; details: DSF; for Tm increase versus HsFN3K alone: single ligand 250 μM
T2 sequence (Q9H479 1-309): T1 sequence (Q9H479 1-309)

[2] = molecular target: human Fructosamine-3-kinase (HsFN3K) (human) (UniProt Q9H479); experiment: SEC
[3] = molecular target: human Fructosamine-3-kinase (HsFN3K) (human) (UniProt Q9H479); experiment: intact protein LC-MS
HsFN3K D217A [4] = molecular target: T3, HsFN3K D217A (Homo sapiens, UniProt Q9H479, D217A); experiment: Microscale thermophoresis; type: binding
T3 sequence (Q9H479 1-309 D217A): T1 sequence (Q9H479 1-309) with D217A

HsFN3K D234A [5] = molecular target: T4, HsFN3K D234A (Homo sapiens, UniProt Q9H479, D234A); experiment: Microscale thermophoresis; type: binding; details: MST
T4 sequence (Q9H479 1-309 D234A): T1 sequence (Q9H479 1-309) with D234A

HsFN3K [6] = molecular target: T2, HsFN3K; experiment: Microscale thermophoresis; type: binding; details: MST
HsFN3K W219A = molecular target: T5, HsFN3K W219A (Homo sapiens, UniProt Q9H479, W219A); experiment: Differential scanning fluorimetry; type: binding; details: DSF
T5 sequence (Q9H479 1-309 W219A): T1 sequence (Q9H479 1-309) with W219A

HsFN3K H291A [7] = molecular target: T6, HsFN3K H291A (Homo sapiens, UniProt Q9H479, H291A); experiment: Differential scanning fluorimetry; type: binding; details: DSF
T6 sequence (Q9H479 1-309 H291A): T1 sequence (Q9H479 1-309) with H291A

HsFN3K D234A [8] = molecular target: T4, HsFN3K D234A; experiment: Differential scanning fluorimetry; type: binding; details: DSF
HsFN3K H288A [9] = molecular target: T7, HsFN3K H288A (Homo sapiens, UniProt Q9H479, H288A); experiment: Differential scanning fluorimetry; type: binding; details: DSF
T7 sequence (Q9H479 1-309 H288A): T1 sequence (Q9H479 1-309) with H288A

HsFN3K D217A [10] = molecular target: T3, HsFN3K D217A; experiment: Differential scanning fluorimetry; type: binding; details: DSF
HsFN3K H291A [11] = molecular target: T6, HsFN3K H291A; experiment: ADP-Glo kinase kinetics, HsFN3K H291A; type: biochemical; details: H291A mutant vs WT HsFN3K
Method in brief: (§1)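 E. coli BL21(DE3)-expressed human FN3K, MBP-His6 tag removed by TEV, at 0.5 μM. Reaction: 200 μM ATP, 10 mM MgCl2, 0–100 μM DMF, room temperature. Time points quenched with ADP-Glo reagent (40 min), then detection reagent (40 min). Luminescence converted to ADP by ATP-to-ADP conversion curves. v0 taken from the linear slope, then Michaelis–Menten fit. SEM from ≥2 independent experiments.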

HsFN3K H288A [12] = molecular target: T7, HsFN3K H288A; experiment: ADP-Glo kinase kinetics, HsFN3K H288A; type: biochemical; details: H288A mutant vs WT HsFN3K
Method in brief: as §1

glycated lysozyme: crystallization grade lysozyme incubated with ribose or glucose; protein substrate of FN3K
substrate phosphorylation (HsFN3K WT): able to phosphorylate

Nc1ncnc2c1ncn2[C@@H]1O[C@H](COP(=O)(O)OP(=O)(O)NP(=O)(O)O)[C@@H](O)[C@H]1O [AMP-PNP, adenylyl-imidodiphosphate]
binding of ATP mimetic (HsFN3K [1]; HsFN3K WT (Figure S7)): readily bound to HsFN3K

human Fructosamine-3-kinase (HsFN3K) (from UniProt Q9H479 1-309) (enzyme)
stoichiometry N [2]: 2 | stoichiometry N [3]: 2

Nc1ncnc2c1ncn2[C@@H]1O[C@H](COP(=O)(O)OP(=O)(O)OP(=O)([O-])[O-])[C@@H](O)[C@H]1O.[Na+].[Na+] [ATP, Adenosine-5-triphosphate disodium salt]
Kd (HsFN3K D217A [4]; read-out: binding affinity (KD) for ATP, MST): 3.5 ± 2.3 µM | binding of ATP and DMF (HsFN3K D234A [5]): impaired binding | Kd (HsFN3K [6]; read-out: binding affinity (KD) for ATP, fluorescently labeled HsFN3K WT, 25°C): 3.9 ± 3.4 µM | ligand binding by Tm shift (HsFN3K W219A): retained the ability to bind ATP | melting temperature (Tm) with ligand (HsFN3K [1]; HsFN3K WT, ligand 250 μM, apo Tm 56.9 ± 0.7°C): 63.2 ± 0.5 °C | Tm increase versus HsFN3K alone (HsFN3K [1]; HsFN3K WT): ~ 6 °C | ATP binding (HsFN3K H291A [7]): retained the ability to bind ATP | Tm shift in the presence of ATP or DMF individually or together (HsFN3K D234A [8]): no observable Tm shift | ATP binding (HsFN3K H288A [9]): retained the ability to bind ATP | ligand binding by Tm shift (HsFN3K D217A [10]): retained the ability to bind ATP

O=C(CN1CCOCC1)[C@@H](O)[C@H](O)[C@H](O)CO [DMF, 1-Deoxy-1-morpholino-fructose]
binding of DMF (HsFN3K D217A [4]; MST): lost the ability to bind DMF | increase of Km for DMF versus wildtype (HsFN3K H291A [11]): 3.5 fold | binding of ATP and DMF (HsFN3K D234A [5]): impaired binding | increase of Km for DMF versus wildtype (HsFN3K H288A [12]): 3 fold | binding of DMF in the absence of ATP (HsFN3K [6]; HsFN3K WT, absence of ATP): did not bind DMF | ligand binding by Tm shift (HsFN3K W219A): did not bind DMF | substrate (DMF) engagement in presence of AMP-PNP (HsFN3K [1]; HsFN3K WT, AMP-PNP instead of ATP (Figure S7)): prevented substrate engagement | melting temperature (Tm) with both ATP and DMF (HsFN3K [1]; HsFN3K WT, ATP+DMF 250 μM): 65.2 ± 0.6 °C | Tm shift of ATP and DMF compared to ATP alone (HsFN3K [1]; HsFN3K WT, DMF added with ATP): ~ 2 °C | Tm increase versus HsFN3K alone (HsFN3K [1]; HsFN3K WT): did not alter the Tm | Tm shift on DMF binding (HsFN3K H291A [7]): 3.6 °C | Tm shift in the presence of ATP or DMF individually or together (HsFN3K D234A [8]): no observable Tm shift | Tm shift on DMF binding (HsFN3K H288A [9]): 0.6 °C | ligand binding by Tm shift (HsFN3K D217A [10]): lost binding to DMF
